As usually defined, the pIC50 is the IC50 on a negative log10 scale, so that one unit is a factor of ten. For orientation: pEC50 means the EC50 on a negative log10 scale, so that one unit is a factor of ten. What is called CC50 is the concentration at which the toxic effect on the cells reaches its halfway point.

Series [1] can be described thus: Inhibition of SARS CoV-2 3C like protease using FAM-SAVLQ/SG-QLX520 as substrate pretreated for 1 hr followed by substrate addition and measured after 1 hr by FRET assay. The arrangement: species or system Severe acute respiratory syndrome coronavirus 2. Put shortly: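 SARS-CoV-2 3CLpro was expressed from pET-28a(+). It was preincubated with serial compound dilutions at 37°C for 1 h in 20 mM HEPES pH 8, 200 mM NaCl, 0.4 mM EDTA, 60% glycerol and 6 mM DTT. IC50 came from a variable-slope fit, averaging at least two determinations.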

A short description of series [2]: Inhibition of MERS CoV 3C like protease using FAM-SAVLQ/SG-QLX520 as substrate pretreated for 30 mins followed by substrate addition and measured after 1 hr by FRET assay. The arrangement: species or system Middle East respiratory syndrome-related coronavirus.
Series [3] can be described thus: Inhibition of SARS CoV-2 3C like protease expressed in HEK293T cells transfected with pGlo-VRLQS incubated for 6 hrs by firefly/renilla luciferase reporter assay. Type of series: cell-based. As to conditions: Severe acute respiratory syndrome coronavirus 2, HEK-293T. Put shortly:
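HEK293T cells, one day old, were co-transfected with pR-SARS-CoV-2 3CLpro (3CLpro gene in a PRRSV replicon, between ORF1b and 2a) and pGlo-VRLQS (caged firefly luciferase with a VRLQS cleavage site, plus Renilla control). C145A-mutant and mock transfections served as negative controls. Next morning, serial compound dilutions were added for 6 h at 37 C. Read-out was the firefly/Renilla ratio, and EC50 came from a variable-slope fit.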
Background: A reporter such as luciferase makes a cellular process visible.

A further series deals with SARS-CoV-2. The series is described as follows: Antiviral activity against SARS CoV-2 infected in African green monkey Vero cells assessed as inhibition of viral replication incubated for 48 to 72 hrs by plaque reduction assay. Type of series: functional, organism-based. As to conditions: Severe acute respiratory syndrome coronavirus 2, Vero.
Another series concerns HEK-293T. The series is described as follows: Cytotoxicity against HEK293T cells assessed as reduction in cell viability measured after 72 hrs by CytoTox 96 nonradioactive cytotoxicity assay. Type of series: cell-based. As to conditions: human. Put shortly: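 HEK293T cells were exposed to compound at 1 to 100 μM for 72 h. Cytotoxicity was read with a CytoTox 96 nonradioactive kit, and CC50 was fitted with a variable-slope curve.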

SMILES strings stand for the structures. pEC50, pIC50: −log10 of the molar value.

As to `CC(C)C[C@H](NC(=O)OC(c1ccccc1)C1CCC(F)(F)CC1)C(=O)N[C@@H](C[C@@H]1CCNC1=O)C(O)S(=O)(=O)O` (stereo not given in full), the pIC50 was 6.77 in series [1] and 7.30 in series [2]. Also, the pEC50 in series [3] is 5.84; in the series on SARS-CoV-2 it was 6.15. Also, the CC50 in the series on HEK-293T is above 100000 nM.

The record behind these values is ChEMBL document CHEMBL5029188.
